Measured values taken from ChEMBL document CHEMBL1123174, “Inhibitors of Bacillus subtilis DNA polymerase III. Influence of modifications in the pyrimidine ring of anilino- and (benzylamino)pyrimidines” (J Med Chem, 1986).

Key:
[1] = target: T1, DNA polymerase III PolC-type (Bacillus subtilis (strain 168), UniProt P13267); test: Concentration producing 50% inhibition of Bacillus subtilis DNA polymerase III in the absence of dATP using DNA Polymerase assay; NA=Inactive
How it was run: (§1)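 B. subtilis DNA polymerase III assayed as a truncated reaction: the nucleotide competing with the inhibitor class (dGTP or dATP) was omitted from the mix.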

[2] = target: T1, DNA polymerase III PolC-type; test: Concentration producing 50% inhibition of Bacillus subtilis […] in the presence of dATP using DNA Polymerase assay
[3] = target: T1, DNA polymerase III PolC-type; test: Compound was tested for its inhibitory activity against Bacillus subtilis […] using DNA Polymerase assay; IA=Inactive; how it was run: as §1
[4] = target: T1, DNA polymerase III PolC-type; test: Compound was tested for its inhibitory activity against Bacillus subtilis DNA topoisomerase III using DNA Polymerase assay; how it was run: as §1
[5] = target: T1, DNA polymerase III PolC-type; test: Compound was tested for its inhibitory activity against DNA topoisomerase III Polymerase III using DNA Polymerase assay; IA=Inactive; how it was run: as §1
[6] = target: T1, DNA polymerase III PolC-type; test: Concentration producing 50% inhibition of Bacillus subtilis DNA polymerase III in the absence of dGTP using DNA Polymerase assay; settings: read-out: Ki; how it was run: as §1
[7] = target: T1, DNA polymerase III PolC-type; test: Concentration producing 50% inhibition of Bacillus subtilis […] in the absence using DNA Polymerase assay
[8] = target: T1, DNA polymerase III PolC-type; test: Concentration producing 50% inhibition of Bacillus subtilis DNA polymerase III in the absence of dATP using DNA Polymerase assay; NA= Inactive; how it was run: as §1
[9] = target: T1, DNA polymerase III PolC-type; test: Concentration producing 50% inhibition of Bacillus subtilis […] in the presence of dGTP using DNA Polymerase assay

T1 sequence (P13267 whole entry, the tested form may be a part): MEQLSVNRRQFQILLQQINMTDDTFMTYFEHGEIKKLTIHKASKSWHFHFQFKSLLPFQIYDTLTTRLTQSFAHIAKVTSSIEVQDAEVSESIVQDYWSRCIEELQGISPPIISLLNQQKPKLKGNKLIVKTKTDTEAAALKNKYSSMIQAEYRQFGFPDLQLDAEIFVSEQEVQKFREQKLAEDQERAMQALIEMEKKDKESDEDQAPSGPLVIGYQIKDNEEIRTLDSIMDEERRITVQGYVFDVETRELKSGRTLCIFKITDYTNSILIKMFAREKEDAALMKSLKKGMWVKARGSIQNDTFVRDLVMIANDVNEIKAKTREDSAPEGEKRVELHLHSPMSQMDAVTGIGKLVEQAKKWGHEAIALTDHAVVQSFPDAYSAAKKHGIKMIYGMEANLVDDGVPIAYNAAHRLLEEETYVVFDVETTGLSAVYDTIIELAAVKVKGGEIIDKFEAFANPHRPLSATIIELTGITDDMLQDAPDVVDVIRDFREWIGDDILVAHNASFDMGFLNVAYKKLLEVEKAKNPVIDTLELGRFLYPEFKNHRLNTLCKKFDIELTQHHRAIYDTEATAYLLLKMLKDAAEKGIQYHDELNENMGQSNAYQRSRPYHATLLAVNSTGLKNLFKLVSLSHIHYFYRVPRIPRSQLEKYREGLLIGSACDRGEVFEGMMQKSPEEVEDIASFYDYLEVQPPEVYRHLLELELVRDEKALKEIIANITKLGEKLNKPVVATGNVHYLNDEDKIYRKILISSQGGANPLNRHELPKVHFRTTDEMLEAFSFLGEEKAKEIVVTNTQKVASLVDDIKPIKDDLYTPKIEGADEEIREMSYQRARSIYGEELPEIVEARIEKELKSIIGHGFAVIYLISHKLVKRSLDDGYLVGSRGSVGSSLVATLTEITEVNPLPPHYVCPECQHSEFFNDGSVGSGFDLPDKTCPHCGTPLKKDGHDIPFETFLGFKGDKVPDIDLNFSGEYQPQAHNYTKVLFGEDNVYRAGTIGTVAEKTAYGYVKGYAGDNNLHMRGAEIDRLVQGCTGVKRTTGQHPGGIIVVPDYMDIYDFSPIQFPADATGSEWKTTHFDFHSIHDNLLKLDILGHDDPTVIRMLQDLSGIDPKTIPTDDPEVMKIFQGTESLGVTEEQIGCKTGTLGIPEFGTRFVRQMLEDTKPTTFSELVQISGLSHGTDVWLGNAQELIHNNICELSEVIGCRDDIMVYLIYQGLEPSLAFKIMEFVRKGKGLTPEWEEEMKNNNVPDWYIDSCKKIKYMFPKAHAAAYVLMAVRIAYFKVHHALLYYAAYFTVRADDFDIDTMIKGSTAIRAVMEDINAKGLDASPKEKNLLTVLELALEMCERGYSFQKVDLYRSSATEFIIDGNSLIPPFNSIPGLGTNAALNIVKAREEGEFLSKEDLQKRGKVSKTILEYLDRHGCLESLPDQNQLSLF

SMILES: Nc1nc(NCc2ccccc2)cc(SCc2ccccc2)n1
- Ki [1]: Not Active

SMILES: Nc1nc(O)cc(Nc2ccc3c(c2)CCC3)n1
- Ki [2]: 2 µM

SMILES: Cc1ccc(Nc2nc(O)nc(O)c2N=O)cc1
- Ki [3]: Not Active

SMILES: Nc1nc(Cl)cc(NCc2ccccc2)n1
- Ki [4]: 17 µM

SMILES: CCc1c(O)nc(O)nc1Nc1ccc(C)cc1
- Ki [1]: Not Active

SMILES: O=Nc1c(O)nc(O)nc1NCc1ccccc1
- Ki [5]: Not Active

SMILES: Cc1ccc(Nc2nc(O)nc(O)c2Br)cc1
- IC50 [6]: 14 µM

SMILES: Cc1c(O)nc(O)nc1NCc1ccccc1
- Ki [7]: 436 µM

SMILES: O=c1[nH]c(NCc2ccccc2)c(I)c(=O)[nH]1
- IC50 [6]: 9 µM

SMILES: Oc1nc(O)c(Br)c(NCc2ccccc2)n1
- IC50 [6]: 9 µM

SMILES: O=c1nc(NCc2ccccc2)[nH]c(=O)[nH]1
- IC50 [6]: 20 µM

SMILES: Cc1ccc(Nc2[nH]c(=O)[nH]c(=O)c2C)cc1
- IC50 [6]: 1580 µM

SMILES: Cc1ccc(Nc2nc(=O)[nH]c(=O)[nH]2)cc1
- IC50 [6]: 70 µM

SMILES: Nc1nc(NCc2ccccc2)cc(SCc2ccc(Cl)cc2)n1
- Ki [8]: Not Active

SMILES: CCc1c(O)nc(O)nc1NCc1ccccc1
- IC50 [6]: 2820 µM

SMILES: O=c1cc(NCc2ccccc2)[nH]c(=O)[nH]1
- Ki [9]: 7.5 µM

SMILES: Oc1cc(Nc2ccc3c(c2)CCC3)nc(O)n1
- Ki [9]: 0.4 µM

SMILES: Nc1nc(O)cc(NCc2ccccc2)n1
- Ki [2]: 33 µM
